# Source: PubChem BioAssay (several laboratories)
# Most compounds without a hit are left out; they make up all but 3.3% or so of the library.
# NFkB transloc inh – blocks IL-1B driven NFkB nuclear translocation in HUVEC cells; HUVEC IL-1B NFkB p65 nuclear translocation imaging; inhibition, % at 2 µM; actives 0.43% (n = 94,000);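 active = inhibition above about 30% together with a positive call from visual inspection of the well image, limit read from the data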;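 note: nuclear over cytoplasmic p65 intensity ratio measured by imaging; 0% = IL-1B stimulated DMSO wells and 100% = unstimulated DMSO wells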
# NFkB transloc pot – enhances IL-1B driven NFkB nuclear translocation; actives 0.3% (n = 94,000); HUVEC IL-1B NFkB p65 nuclear translocation imaging; activation, % at 2 µM;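 active = activation above 40%, about the mean plus 3 SD, also judged a hit on visual image review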;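 note: percent activation is computed from the nuclear over cytoplasmic p65 intensity ratio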
# IL1B cytotox – HUVEC cytotoxicity counter-screen, IL-1B stimulated | HUVEC cell count loss, Hoechst imaging | cell count reduction, % at 2 µM | actives 0.41% (n = 94,000) | AID 845;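 active = cell count reduction more than 3 SD above the screen-wide mean, cut at about 70% in these data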;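 note: normalized per plate to untreated control cells as the no-loss baseline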
# FAK inh – blocks human focal adhesion kinase activity. Q05397. biochemical FAK kinase activity assay. inhibition, %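 (tested at 7 µM)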. actives 0.84% (n = 97,000). AID 727; in the data active = inhibition above about 19%;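 note: 0% = DMSO and 100% = reference compound high control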
# HIV Rev-RRE inh – inhibitors of HIV-1 Rev-RRE RNA interaction; Rev peptide-RRE RNA binding, FRET; inhibition, % at 8 µM; actives 0.79% (n = 97,000);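 active = inhibition above the screen-wide mean plus 3 SD, cut at about 35% in these data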;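 note: 0% = median DMSO wells and 100% = median Neomycin B control wells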
# Target sequence (P05866 whole entry, looked up): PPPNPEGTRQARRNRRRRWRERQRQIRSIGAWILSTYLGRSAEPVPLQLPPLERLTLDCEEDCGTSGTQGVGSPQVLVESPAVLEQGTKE
#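 Test system: labelled RRE RNA duplex and labelled Rev peptide. Times: 5 min compound–RNA preincubation, then 15 min with peptide, 25 °C. Doses: single-dose 8 µM. Measured by: FRET, excitation 480 nm, emission 540 nm donor and 671 nm acceptor. Measure: % inhibition of FRET ratio versus controls.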
# Measles CPE – protection of cells from measles virus; Measles virus-infected cells, CPE protection, absorbance; protection (pct of control), % at 4 µM; actives 1.5% (n = 140,000); AID 841; in the data active = protection mostly above about 24%, no sharp cut-off; inactive = mostly below about 26%
# Active calls of the source: *; . = no result given; [ ] = another dose, or the depositor's remark.
SMILES,NFkB transloc inh,NFkB transloc pot,IL1B cytotox,FAK inh,HIV Rev-RRE inh,Measles CPE
COc1cccc(-n2c(Cc3cc(=O)[nH]c(=O)[nH]3)nnc2SCc2cccnc2)c1,14,-14,0,-1,8,44*
CC(CNC(=O)C(C)C)NC(=O)C(C)C (stereo not given),0,0,-22,0,6,27*
CC(C)[C@H](NC(=O)Nc1cccc(C(F)(F)F)c1)C(=O)O,-8,8,28,-2,1,27*
CC(=O)c1sc(NC(=O)c2ccc(F)c(F)c2)nc1C,32*,-32,-10,-1,4,8
CC1CC1C(=O)Nc1nc(-c2cccs2)c(-c2cccs2)s1 (stereo not given),.,.,.,.,.,17
Cc1cc(C)c(C#N)c(SCc2ccccc2)n1,20,-20,91*,1,14,4
O=C(N1CCOCC1)N1CCC(n2nnc3cc(F)ccc32)CC1,-7,7,-7,0,40*,7
Cc1cc(N2CCN(C/C=C/c3ccccc3)CC2)n2ncnc2n1,.,.,.,.,.,32*
Cc1ccc2nc(-c3ccc(NS(C)(=O)=O)cc3)cc(-c3ccccc3)c2c1,1,-2,-21,-2,0,42*
CCCCOc1ccc(C2OC34CCCCC3C(C#N)(C#N)C2(C#N)C(=N)O4)cc1 (stereo not given),-1,1,2,0,29,3
Cc1nn(Cc2ccc(C(=O)N3N=C(C(F)F)CC3(O)C(F)F)o2)c(C)c1[N+](=O)[O-] (stereo not given),.,.,.,.,.,6
CCCCN(CCCC)S(=O)(=O)c1ccc(NC(=O)Cc2cccs2)cc1,-18,18,-11,4,18,6
O=C(NCc1ccccn1)c1cccc(NS(=O)(=O)c2cccc(F)c2)c1,.,.,.,.,.,14
CCCN(CCC)S(=O)(=O)c1ccc(C(=O)Nc2nc(-c3ccccc3)c(C(=O)OCC)s2)cc1,.,.,.,.,.,50*
CC1CN(C(=O)/C(C#N)=C2\N=C(NC(=O)c3ccccc3Cl)c3ccccc32)CC(C)O1 (stereo not given),.,.,.,.,.,13
CCOc1cc(C(c2c(C)[nH][nH]c2=O)c2c(C)[nH][nH]c2=O)ccc1OCc1ccc([N+](=O)[O-])cc1,-11,11,-9,-1,8,8
Cc1ccc(CSCCNS(=O)(=O)c2ccccc2)cc1,.,.,.,.,.,10
Cc1ccc(C)c(Cc2c(C)nc3c(C(=O)N4CCOCC4)cnn3c2C)c1,5,-5,-23,-7,6,40*
N#CC1=C(N)SC(N)=C(C#N)C1c1c(Cl)cccc1Cl,6,-6,8,12,11,5
N#CC(C(=O)NC1CCCCC1)=C1CCCCCC1,.,.,.,.,.,34*
CCOc1cc(N2CCOCC2)c(OCC)cc1NC(=O)COC(=O)c1ccccc1C,.,.,.,.,.,8
CC(C)NC(=O)c1nc2ccccc2s1,3,-3,74*,1,4,4
O=C(NC1CCCC1)C(c1ccc(F)cc1)N(Cc1ccc(F)cc1)C(=O)CCl (stereo not given),.,.,.,.,.,6
O=S(=O)(C/C(=C/CO)S(=O)(=O)c1ccccc1)c1ccccc1,51*,-51,3,9,8,1
Cc1cc(C)c(NC(=O)/C=C\C(=O)O)c(Cl)c1,.,.,.,.,.,27
SMILES,NFkB transloc inh,NFkB transloc pot,IL1B cytotox,FAK inh,HIV Rev-RRE inh,Measles CPE
COc1ccc2o/c(=N/NC(=S)Nc3ccccc3)c(C(N)=O)cc2c1,.,.,.,.,.,14
N#CC1=C(SCC(N)=O)NC2=C(C(=O)c3ccccc32)C1c1ccc(Cl)cc1 (stereo not given),1,-1,-26,-3,10,5
CNS(=O)(=O)c1ccc(NCC2COc3ccccc3O2)c([N+](=O)[O-])c1 (stereo not given),.,.,.,.,.,22
CN1c2ccccc2C(C)(C)C12CC(c1ccc(S(=O)(=O)N3CCCCC3)cc1)=NO2 (stereo not given),.,.,.,.,.,63*
O=C1CC(C(=O)Nc2ccccc2)C2(CCCCC2)O1 (stereo not given),-9,9,7,0,2,3
Cc1cc(/C=N/NC(=O)c2cccs2)c(C)n1-c1ccccc1,7,-7,30,1,5,77*
O=c1c2ccccc2nnn1CSc1ccccc1,.,.,.,.,.,13
COc1ccc(OC)c(N(CC(=O)Nc2cccnc2)S(=O)(=O)c2ccc(C)cc2)c1,60*,-59,2,0,7,5
CCOc1ccccc1C1C(C#N)=C(N)SC(N)=C1C#N,-10,10,-23,-3,37*,5
COC(=O)CNC(=O)c1nn(-c2cccc(OC)c2)c(=O)c2ccccc12,.,.,.,.,.,44*
CCCOC(=O)CN1C(=O)c2ccccc2C1=O,-22,22,-9,-5,-2,20*
CCOC(=O)C1CCCC(NS(=O)(=O)c2ccc(NC(C)=O)cc2)C1 (stereo not given),4,-4,-4,0,6,91*
COc1ccc(NC(=O)Cc2c(F)cccc2Cl)c(OC)c1,.,.,.,.,.,5
CCOC(=O)CCc1c(C)nc(SCC(=O)O)c(C#N)c1C,-2,2,-22,-9,5,32*
O=S(=O)(/N=C(/Nc1ccc(F)cc1F)c1ccccc1)c1ccccc1,.,.,.,.,.,6
COc1cc(/C=N/NC(=O)C2c3ccccc3Oc3ccccc32)ccc1O,-10,9,12,2,5,15
O=C(CSc1nc2ccc(Cl)cc2[nH]1)NCCc1ccc(Cl)cc1,.,.,.,.,.,4
CCOC(=O)c1ccc(N2C(=O)C3C(/C=C/c4ccccc4)OC4(C(=O)c5ccccc5C4=O)C3C2=O)cc1 (stereo not given),.,.,.,.,.,10
CCCNc1nc(N2CCOCC2)nc(N2CCOCC2)n1,-12,12,-72,-3,3,8
O=C(NCC(=O)N(c1ccc2c(c1)OCO2)C(C(=O)NC1CCCC1)c1cccs1)c1ccco1 (stereo not given),6,-6,-9,3,1,66*
O=C(NN=C1CCCCCCCCCCC1)c1ccccc1F,.,.,.,.,.,50*
Cn1c(-c2c(N)n(CCc3ccccc3)c3nc4ccccc4nc23)nc2ccccc21,8,-8,8,0,44*,14
CCCCN1C(=O)/C(=C/C=C2/CC(C)(C)CN2C)SC1=S,.,.,.,.,.,6
COc1ccc(N(C(C)=O)S(=O)(=O)c2cccc3cccnc23)cc1,.,.,.,.,.,4
N#CCCN1CCN(S(=O)(=O)c2ccc(S(=O)(=O)N3CCCCCC3)cc2)CC1,.,.,.,.,.,10
COc1ccc(CNC(=O)COC(=O)[C@H](Cc2c[nH]c3ccccc23)NC(=O)c2cccs2)cc1,.,.,.,.,.,26
CN1c2ccccc2C(C)(C)C12CC(c1cccc(S(=O)(=O)N3CCCC3)c1)=NO2 (stereo not given),.,.,.,.,.,54*
N#C/C(=C\c1cc(Cl)ccc1O)C(=O)NC1CCCCC1,-17,17,-23,-1,3,23
CCCNC(=O)NC(=O)CSc1nc2cc(C(=O)OC)ccc2c(=O)n1-c1ccccc1,-4,4,4,1,-7,26*
